Source: ChEMBL document CHEMBL1156262, “Substituted benzothiophene or benzofuran derivatives as a novel class of bone morphogenetic protein-2 up-regulators: synthesis, structure-activity relationships, and preventive bone loss efficacies in senescence accelerated mice (SAMP6) and ovariectomized rats” (J Med Chem, 2010)
Activity calls are given as the source filed them.

Tests used:
Rattus norvegicus [1] = assay: Toxicity in rat assessed as pathological changes in kidney at 150 mg/kg/day, po after 3 months by histomorphology; format: organism-based; set-up: route oral; conditions: in vivo
Method in brief: (§1)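 Rats, n = 7, given oral doses of 150 mg/kg/day for 3 months. Heart, liver, spleen, lung and kidney examined histologically for pathological change.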

Mus musculus [2] = assay: Toxicity in SAMP6 mouse assessed as increase in body weight at 30 mg/kg/day, po after 3 months; format: organism-based; set-up: route oral; conditions: in vivo
Method in brief: (§2)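 SAMP6 mice, n = 5 per group, dosed orally at 30 mg/kg/day in 0.5% methylcellulose for 3 months. Heart, liver, spleen, lung and kidney harvested, weighed and examined histologically. Organ/body weight indexes, body weight, and 24 h water and food intake (g/g body weight) compared with vehicle controls.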

Rattus norvegicus [3] = assay: Toxicity in rat assessed as pathological changes in spleen at 150 mg/kg/day, po after 3 months by histomorphology; format: organism-based; set-up: route oral; conditions: in vivo; method in brief: as §1
Rattus norvegicus [4] = assay: Induction of bone formation in ovariectomized rat assessed as decrease in trabecular resorption surface percentage at 7.5 mg/kg/day, po after 3 months; format: functional, organism-based; conditions: Trabecula
Method in brief: (§3)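 Female rats (205–235 g) randomized by body weight, n = 7 per group: sham, ovariectomized with vehicle, ovariectomized with raloxifene 5 mg/kg/day, and ovariectomized with compound at 7.5, 15 or 30 mg/kg/day. All dosing oral for 3 months. Undecalcified proximal tibia sections analysed by histomorphometry, with comparisons against the sham and ovariectomized groups.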

Mus musculus [5] = assay: Toxicity in SAMP6 mouse assessed as change in 24 hrs water consumption at 30 mg/kg/day, po after 3 months; format: organism-based; set-up: route oral; conditions: in vivo; method in brief: as §2
Mus musculus [6] = assay: Induction of BMP2 expression in SAMP6 mouse osteoblast at 10 mg/kg/day, po after 3 months by immunohistochemical analysis; format: functional, organism-based
Method in brief: (§4)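 SAMP6 mice, 5 months old, male and female, n = 5 per group (3 male, 2 female). Dosed by gavage with compound suspended in 0.5% methylcellulose daily for 3 months; the vehicle group received methylcellulose only. Proximal third of the left femur fixed in 4% neutral paraformaldehyde for 24 h, decalcified in 10% EDTA at 4 °C for 4 weeks, then frozen-sectioned at 5 μm. Stained with rabbit polyclonal anti-BMP-2 and an alkaline phosphatase secondary. BMP-2-positive area was taken as a percentage of bone tissue area, averaged over five fields below the epiphyseal plate.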

Rattus norvegicus [7] = assay: Prevention of bone loss in ovariectomized rat assessed as increase in number, thickness, area and connectivity of trabecula at 30 mg/kg/day, po after 3 months by histomorphometry Leica Qwin image analysis; format: functional, organism-based; method in brief: as §3
Mus musculus [8] = assay: Induction of bone formation in SAMP6 mouse right femora assessed as trabecular formation surface percentage at 30 mg/kg/day, po measured after 3 months by bone histomorphometry; format: functional, Trabecula
Method in brief: (§5)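 SAMP6 mice, 5 months old, n = 5 per group (3 male, 2 female), randomized by initial BMD. Given compound in 0.5% methylcellulose by gavage daily for 3 months. Proximal third of the right femur fixed in 4% paraformaldehyde, cut as undecalcified sections, and scored by image analysis for histomorphometry.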

Mus musculus [9] = assay: Toxicity in SAMP6 mouse assessed as pathological changes in spleen at 30 mg/kg/day, po after 3 months by histomorphology; format: organism-based; set-up: route oral; conditions: in vivo; method in brief: as §2
Mus musculus [10] = assay: Induction of BMP2 expression in SAMP6 mouse bone marrow stroma at 30 mg/kg/day, po after 3 months by immunohistochemical analysis; format: functional, organism-based; method in brief: as §4
Mus musculus [11] = assay: Toxicity in SAMP6 mouse assessed as change in 24 hrs food consumption at 30 mg/kg/day, po after 3 months; format: organism-based; set-up: route oral; conditions: in vivo; method in brief: as §2
Mus musculus [12] = assay: Toxicity in SAMP6 mouse assessed as pathological changes in kidney at 30 mg/kg/day, po after 3 months by histomorphology; format: organism-based; set-up: route oral; conditions: in vivo; method in brief: as §2
Rattus norvegicus [13] = assay: Induction of bone formation in ovariectomized rat assessed as increase in trabecular bone volume percentage at 15 mg/kg/day, po after 3 months; format: functional, organism-based; conditions: Trabecula; method in brief: as §3
Mus musculus [14] = assay: Induction of bone mineral density in SAMP6 mouse assessed as whole body BMD at 30 mg/kg/day, po measured after 2 months
Rattus norvegicus [15] = assay: Toxicity in rat assessed as pathological changes in heart at 150 mg/kg/day, po after 3 months by histomorphology; format: organism-based; set-up: route oral; conditions: in vivo; method in brief: as §1
Mus musculus [16] = assay: Toxicity in SAMP6 mouse assessed as pathological changes in heart at 30 mg/kg/day, po after 3 months by histomorphology; format: organism-based; set-up: route oral; conditions: in vivo; method in brief: as §2
Rattus norvegicus [17] = assay: Induction of bone formation in ovariectomized rat assessed as increase in trabecular bone volume percentage at 7.5 mg/kg/day, po after 3 months; format: functional, organism-based; conditions: Trabecula; method in brief: as §3
Mus musculus [18] = assay: Induction of BMP2 expression in SAMP6 mouse cartilage cells at 30 mg/kg/day, po after 3 months by immunohistochemical analysis; format: functional, organism-based; method in brief: as §4
Rattus norvegicus [19] = assay: Toxicity in rat assessed as pathological increase in body weight at 150 mg/kg/day, po after 3 months; format: organism-based; set-up: route oral; conditions: in vivo
Method in brief: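 Female rats (n = 7) were dosed orally once daily at 150 (mg/kg)/day for 3 months. Body weight, behaviour and fur were observed throughout. At the end, hearts, livers, spleens, lungs and kidneys were sectioned for histological examination of pathological changes.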

Rattus norvegicus [20] = assay: Induction of bone formation in ovariectomized rat assessed as decrease in trabecular resorption surface percentage at 30 mg/kg/day, po after 3 months; format: functional, organism-based; conditions: Trabecula; method in brief: as §3
Mus musculus [21] = assay: Induction of bone mineral density in SAMP6 mouse assessed as whole body BMD at 30 mg/kg/day, po measured after 3 months; format: functional
Method in brief: (§6)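 SAMP6 mice, 5 months old, n = 5 per group, given compound in 0.5% methylcellulose by gavage daily. Dual-energy X-ray absorptiometry under pentobarbital anaesthesia (50 mg/kg ip), animals prone, at 0, 4, 8 and 12 weeks of treatment. Regions of interest were whole body, spine and left hind leg.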

Mus musculus [22] = assay: Induction of BMP2 expression in SAMP6 mouse osteoblast at 30 mg/kg/day, po after 3 months by immunohistochemical analysis; format: functional, organism-based; method in brief: as §4
Rattus norvegicus [23] = assay: Prevention of bone loss in ovariectomized rat assessed as increase in number, thickness, area and connectivity of trabecula at 15 mg/kg/day, po after 3 months by histomorphometry Leica Qwin image analysis; format: functional, organism-based; method in brief: as §3
[24] = Toxicity in po dosed Kunming mouse assessed as mortality treated for 3 days measured after 17 days; format: organism-based; conditions: in vivo
Method in brief: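 Male and female Kunming mice (18-21 g), six per group (three males, three females), were dosed orally at 500 or 700 (mg/kg)/day for 3 days. They were closely watched for deaths over the 3 dosing days and the following 14 days (17 days in total).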

Mus musculus [25] = assay: Induction of bone mineral density in SAMP6 mouse assessed as whole body BMD at 10 mg/kg/day, po measured after 1 month; format: functional, organism-based; conditions: 30 mg/kg, in the assay text read “30 mg/kg/day” for “10 mg/kg/day”; method in brief: as §6
Rattus norvegicus [26] = assay: Induction of bone formation in ovariectomized rat assessed as decrease in trabecular resorption surface percentage at 15 mg/kg/day, po after 3 months; format: functional, organism-based; conditions: Trabecula; method in brief: as §3
Mus musculus [27] = assay: Induction of bone formation in SAMP6 mouse right femora assessed as trabecular resorption surface percentage at 30 mg/kg/day, po measured after 3 months by bone histomorphometry; format: functional, Trabecula; method in brief: as §5
[28] = Toxicity in ip dosed Kunming mouse assessed as mortality treated for 3 days measured after 17 days; format: organism-based; conditions: in vivo
Mus musculus [29] = assay: Induction of bone mineral density in SAMP6 mouse assessed as spine BMD at 30 mg/kg/day, po measured after 3 months; format: functional; method in brief: as §6
Rattus norvegicus [30] = assay: Toxicity in rat assessed as pathological changes in lung at 150 mg/kg/day, po after 3 months by histomorphology; format: organism-based; set-up: route oral; conditions: in vivo; method in brief: as §1

CC(=O)c1cc2ccccc2s1
0.086 g/cm2: Activity (Mus musculus [29])
active: Activity (Rattus norvegicus [4]) | Activity (Mus musculus [6]) | Activity (Rattus norvegicus [7]) | Activity (Mus musculus [10]) | Activity (Rattus norvegicus [13]) | Activity (Mus musculus [14]) | Activity (Rattus norvegicus [17]) | Activity (Rattus norvegicus [20]) | Activity (Mus musculus [22]) | Activity (Rattus norvegicus [23]) | Activity (Mus musculus [25]) | Activity (Rattus norvegicus [26])
7.09%: Activity (Mus musculus [27])
Non-toxic: Activity (Rattus norvegicus [1]) | Activity (Mus musculus [2]) | Activity (Rattus norvegicus [3]) | Activity (Mus musculus [5]) | Activity (Mus musculus [9]) | Activity (Mus musculus [11]) | Activity (Mus musculus [12]) | Activity (Rattus norvegicus [15]) | Activity (Mus musculus [16]) | Activity (Rattus norvegicus [19]) | Activity (Rattus norvegicus [30])
0.068 g/cm2: Activity (Mus musculus [21])
5.89%: Activity (Mus musculus [8])
inactive: Activity (Mus musculus [18])
> 5000 mg/kg: LD50 at 408 h [24]
> 1580 mg/kg: LD50 at 408 h [28]
